Laboratory results from paper PMC2740628 (Colloids and surfaces. B, Biointerfaces, 2009).
pEC50: −log10 of the molar value. Where two headings read alike, the source gives them in different places.

What was measured:
Rabbit red blood cells [1] = experiment: Haemolytic activity test; format: cell-based; details: for pEC50: 2 h, 37 °C; for Haemolytic activity (in words): 7 μM to 3.3 mM
Summary of the method: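 Rabbit erythrocytes (2% in PBS) were tested in PBS alone or in PBS with 20% fetal bovine serum. Compounds were dissolved in DMSO, then PBS (DMSO at most 5% final) and tested from 7 μM to 3.3 mM. After 2 h at 37 °C, cells were pelleted at 700g for 10 min. Released haemoglobin was read at 540 nm. The value reported is the lowest concentration giving 50% haemolysis.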

[2] = tested on: B16F10 mouse melanoma cell line; experiment: MTT-based cytotoxicity test; format: cell-based; details: for pEC50: read-out: Cytotoxicity EC50, B16F10, 24 h exposure, MTT, range 1 μM to 250 μM; for Cytotoxicity (in words): B16F10, 24 h, 1 μM to 250 μM
Summary of the method: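 B16F10 cells were grown in D-MEM with 10% FCS, antibiotics and glutamine at 37 °C, 5% CO2. Cells were seeded at 2.5–3.0 × 10^4/mL and grown for 16–24 h. Compounds were added from DMSO/PBS (DMSO below 1% final) at 1–250 μM for 24 h, with octylthioglucoside as positive control. MTT was applied for 3 h, formazan was dissolved with SDS (pH 5.5) and read at 540 nm the next day. EC50 came from dose-response curves, run in triplicate.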

B16 melanoma cell line = details: 48 h exposure; cited from earlier work
[3] = DPH steady-state fluorescence anisotropy, membrane partitioning; format: physicochemical; details: for Membrane partition coefficient K (DPPC bilayers / aqueous phase): calculated with equation 2 from the depression of Tm, surfactant 0-20 μM; for Effect on phase transition temperature Tm of DPPC (in words): surfactant 0 to 20 μM, DPH-labelled DPPC vesicles
Summary of the method: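 DPPC large unilamellar vesicles were made with DPH at a lipid:DPH molar ratio of 500:1 and surfactant at 0–20 μM, mixed in chloroform and dried. They were hydrated in water above 50 °C for 1 h and extruded 15 times at 50 °C. Anisotropy was read at λex 350/λem 452 nm while cooling from 50 °C to 20 °C at 0.2 °C/min. Tm was taken from anisotropy-temperature plots and K from the Tm shift (ΔHm 31.38 kJ·mol-1). Run in triplicate.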

B16F10 cells = details: cited from earlier work
Rabbit red blood cells [4] = details: at 3.3 mM (highest concentration), data reported previously ref 15; cited from earlier work
human erythrocytes = details: cited from earlier work
[5] = read-out: Haemolytic activity EC50 20 % serum, rabbit red blood cells, PBS containing 20% fetal bovine serum
[6] = read-out: Haemolytic activity EC50 without serum, rabbit red blood cells 2% in PBS, without serum
[7] = at 3.3 mM (highest concentration), without serum

SMILES | pEC50 (Rabbit red blood cells [1]; [5]) | pEC50 (Rabbit red blood cells [1]; [6]) | pEC50 [2] | further results
CCCCCCCO[C@@H]1O[C@H](CO)[C@H](O)[C@H](O)[C@H]1O [β-15a] | < 2.48 | < 2.48 | < 3.60 | –
CCCCCCCCCCCCCCO[C@H]1O[C@H](CO)[C@@H](O)[C@H](O)[C@H]1O [α-13b] | < 2.48 | 2.60 | 4.28 | Haemolysis, percentage in parentheses after >3.3 mM, 20 % serum (Rabbit red blood cells [1]; at 3.3 mM (highest concentration), 20 % serum): 30%
OCC1OC(OCCC(F)(F)C(F)(F)C(F)(F)C(F)(F)C(F)(F)C(F)(F)C(F)(F)C(F)(F)C(F)(F)C(F)(F)F)C(O)C(O)C1O [corresponding β-D-galactopyranoside] | – | – | – | Toxicity at 50 μM (in words) (B16 melanoma cell line): displayed some toxicity
CCCCCCCCCCCCCCCCCCCO[C@H]1O[C@H](CO)[C@@H](O)[C@H](O)[C@H]1O [α-13g, nonadecyl α-D-glucopyranoside] | < 2.48 | < 2.48 | < 3.60 | Haemolytic activity (in words) (Rabbit red blood cells [1]; rabbit red blood cells): not haemolytic; Cytotoxicity (in words) [2]: did not show a cytotoxic effect
CCCCCCCCS[C@@H]1O[C@H](CO)[C@@H](O)[C@H](O)[C@H]1O [OTG, Octylthioglucoside, reference compound] | 2.52 | 3.30 | < 3.60 | –
CCCCCCCCCCCCCCCCCO[C@H]1O[C@H](CO)[C@@H](O)[C@H](O)[C@H]1O [α-13e] | < 2.48 | < 2.48 | 4.43 | Haemolysis, percentage in parentheses after >3.3 mM, without serum (Rabbit red blood cells [1]; [7]): 25%
CCCCCCCO[C@@H]1O[C@H](CO)[C@@H](O)[C@H](O)[C@H]1O [β-13a, Heptyl-β-D-glucopyranoside] | < 2.48 | < 2.48 | < 3.60 | Haemolytic activity (in words) (Rabbit red blood cells [1]; rabbit red blood cells): essentially nonhaemolytic; Cytotoxicity (in words) [2]: insignificant; Membrane partition coefficient K (DPPC bilayers / aqueous phase) [3]: 4.61×10^4; Effect on phase transition temperature Tm of DPPC (in words) [3]: decreased the phase transition temperature of DPPC only slightly
CCCCCCCCCCCCCCCCO[C@H]1O[C@H](CO)[C@@H](O)[C@H](O)[C@H]1O [α-13d] | < 2.48 | < 2.48 | 4.15 | Haemolysis, percentage in parentheses after >3.3 mM, without serum (Rabbit red blood cells [1]; [7]): 20%
CCCCCCCCCCCCCCCCO[C@@H]1O[C@H](CO)[C@@H](O)[C@H](O)[C@H]1O [β-13d, hexadecyl β-D-glucopyranoside] | – | – | – | Membrane partition coefficient K (DPPC bilayers / aqueous phase) [3]: 2.78×10^5; Effect on phase transition temperature Tm of DPPC (in words) [3]: decreased linearly over the entire concentration range investigated
CCCCCCCCCCCCCCCCCO[C@@H]1O[C@H](CO)[C@@H](O)[C@H](O)[C@H]1O [β-13e] | – | – | – | Apoptosis (in words) (B16F10 cells): induced apoptosis; Haemolysis, percentage in parentheses after >3.3 mM, 20 % serum (Rabbit red blood cells [4]): 5%
CCCCCCCCCCCCCCCCO[C@@H]1O[C@H](CO)[C@@H](O[C@H]2O[C@H](CO)[C@@H](O)[C@H](O)[C@H]2O)[C@H](O)[C@H]1O [β-17b] | 3.82 | 4.52 | 4.17 | Haemolytic activity (in words) (Rabbit red blood cells [1]; rabbit red blood cells): most haemolytic compound under investigation
CCCCCCCCCCCCO[C@@H]1O[C@H](CO)[C@@H](O[C@H]2O[C@H](CO)[C@@H](O)[C@H](O)[C@H]2O)[C@H](O)[C@H]1O [C12 maltopyranoside] | – | – | – | Lowest concentration causing lysis of human erythrocytes (human erythrocytes): 58 µM
OC[C@H]1O[C@@H](OCCC(F)(F)C(F)(F)C(F)(F)C(F)(F)C(F)(F)C(F)(F)C(F)(F)C(F)(F)C(F)(F)C(F)(F)F)[C@H](O)[C@@H](O)[C@@H]1O [3,3,4,4,5,5,6,6,7,7,8,8,9,9,10,10,11,11,12,12,12-heneicosafluoro-dodecyl-β-D-glucopyranoside] | – | – | – | Toxicity at 50 μM (in words) (B16 melanoma cell line): nontoxic
CCCCCCCCCCCCCCCCO[C@@H]1O[C@H](CO)[C@H](O)[C@H](O)[C@H]1O [β-15b, hexadecyl β-D-galactopyranoside] | < 2.48 | < 2.48 | < 3.60 | Haemolysis, percentage in parentheses after >3.3 mM, without serum (Rabbit red blood cells [1]; [7]): 40%; Membrane partition coefficient K (DPPC bilayers / aqueous phase) [3]: 5.15×10^5; Effect on phase transition temperature Tm of DPPC (in words) [3]: linear decrease in Tm up to a surfactant concentration of 7 μM and an approximately constant Tm at concentrations ≥ 10 μM
